According to ChEMBL document CHEMBL1143873, “Synthesis and biological evaluation of 2-alkylaminoethyl-1,1-bisphosphonic acids against Trypanosoma cruzi and Toxoplasma gondii targeting farnesyl diphosphate synthase” (Bioorg Med Chem, 2008):

Columns and labels:
Trypanosoma cruzi [1] = assay: Growth inhibition of Trypanosoma cruzi amastigotes in rat L6E9 cells; format: functional, organism-based
Toxoplasma gondii = assay: Growth inhibition of Toxoplasma gondii tachyzoites in HFF cells; format: functional, organism-based
[2] = target: T1, Farnesyl diphosphate synthase (Trypanosoma cruzi, UniProt Q8WS26); assay: Inhibition of Trypanosoma cruzi FPPS
T1 sequence (Q8WS26 whole entry): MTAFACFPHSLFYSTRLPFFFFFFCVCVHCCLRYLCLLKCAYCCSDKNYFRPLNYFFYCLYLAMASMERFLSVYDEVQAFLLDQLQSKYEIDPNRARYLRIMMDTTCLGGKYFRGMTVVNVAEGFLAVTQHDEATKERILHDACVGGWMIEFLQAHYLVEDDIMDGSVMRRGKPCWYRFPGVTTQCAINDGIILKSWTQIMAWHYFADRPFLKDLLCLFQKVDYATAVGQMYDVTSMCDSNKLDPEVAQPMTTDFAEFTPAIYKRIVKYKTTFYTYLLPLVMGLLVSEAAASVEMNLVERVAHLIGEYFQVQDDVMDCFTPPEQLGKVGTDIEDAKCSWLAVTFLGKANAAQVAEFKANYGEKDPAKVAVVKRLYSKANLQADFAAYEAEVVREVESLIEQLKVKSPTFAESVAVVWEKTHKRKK
Outline: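 Recombinant TcFPPS (10–20 ng) started into prewarmed buffer of 10 mM Hepes pH 7.4, 5 mM MgCl2, 2 mM DTT, 100 μM [4-14C]IPP, 100 μM DMAPP; 30 min at 37 °C; quenched with HCl, then alkalinised; hexane-extracted product counted by scintillation.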

[3] = target: T2, Farnesyl diphosphate synthase (Toxoplasma gondii, UniProt Q197X6); assay: Inhibition of Toxoplasma gondii FPPS
T2 sequence (Q197X6 whole entry): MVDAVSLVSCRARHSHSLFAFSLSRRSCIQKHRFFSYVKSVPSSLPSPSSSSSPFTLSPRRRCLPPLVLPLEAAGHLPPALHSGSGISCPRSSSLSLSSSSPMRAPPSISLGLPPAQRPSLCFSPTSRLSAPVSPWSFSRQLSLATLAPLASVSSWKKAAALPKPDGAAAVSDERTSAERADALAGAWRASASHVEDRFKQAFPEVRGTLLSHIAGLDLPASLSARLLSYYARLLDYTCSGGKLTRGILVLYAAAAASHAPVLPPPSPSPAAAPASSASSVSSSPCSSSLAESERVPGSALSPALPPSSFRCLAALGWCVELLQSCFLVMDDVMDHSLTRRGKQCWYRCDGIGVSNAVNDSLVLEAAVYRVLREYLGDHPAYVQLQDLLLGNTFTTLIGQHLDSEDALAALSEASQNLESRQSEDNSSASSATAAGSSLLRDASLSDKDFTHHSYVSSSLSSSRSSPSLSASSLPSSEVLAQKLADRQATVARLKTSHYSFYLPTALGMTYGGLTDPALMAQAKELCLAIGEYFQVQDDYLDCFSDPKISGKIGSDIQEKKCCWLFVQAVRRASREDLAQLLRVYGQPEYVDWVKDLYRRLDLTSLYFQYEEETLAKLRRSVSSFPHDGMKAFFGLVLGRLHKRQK
Outline: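 Recombinant TgFPPS (10–20 ng) started into prewarmed buffer of 10 mM Hepes pH 7.4, 1 mM MgCl2, 2 mM DTT, 100 μM [4-14C]IPP, 100 μM DMAPP; 30 min at 37 °C; quenched with HCl, then alkalinised; hexane-extracted product counted by scintillation.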

Trypanosoma cruzi [4] = assay: Growth inhibition of Trypanosoma cruzi amastigotes in rat L6E9 cells at 10 uM; format: functional; conditions: read-out: GI

Row | SMILES | IC50 (Trypanosoma cruzi [1]) [nM] | IC50 (Toxoplasma gondii) [nM] | IC50 [2] [nM] | IC50 [3] [nM] | inhibition of growth at 10 µM (Trypanosoma cruzi [4]) [%]
1 | CC(C)CNCC(P(=O)(O)O)P(=O)(O)O | > 50000 | 74500 | 515 | 181 | 
2 | O=P(O)(O)C(CNN1CCCC1)P(=O)(O)O | 14000 | 13300 | 760 | 361 | 
3 | CCCCCCNCC(P(=O)(O)O)P(=O)(O)O | 840 | 9370 | 490 | 137 | 
4 | O=P(O)(O)C(CNN1CCCCC1)P(=O)(O)O | 6100 | 70600 | 287 | 165 | 
5 | CCCCCCCCNCC(P(=O)(O)O)P(=O)(O)O | 4100 | 2600 | 1010 | 87 | 
6 | O=P(O)(O)C(CNC1CCCCC1)P(=O)(O)O |  | 57300 | 13 | 337 | 36.3
7 | CCCCCCCNCC(P(=O)(O)O)P(=O)(O)O | 10000 | > 50000 | 58 | 95 | 
8 | CC(C)CCNCC(P(=O)(O)O)P(=O)(O)O | 10000 | 36900 | 420 | 275 | 
9 | CCC(C)NCC(P(=O)(O)O)P(=O)(O)O (stereo not drawn) | > 50000 | > 100000 | 944 | 112 | 
10 | N#CSCCOc1ccc(Oc2ccccc2)cc1 | 12000 |  |  |  | 
11 | CC(C)(C)NCC(P(=O)(O)O)P(=O)(O)O | 10000 | 42800 | 1210 | 286 | 
12 | CCCCNCC(P(=O)(O)O)P(=O)(O)O | 4800 | 48700 | 2280 | 206 | 
13 | CC(C)NCC(P(=O)(O)O)P(=O)(O)O | > 50000 | 69800 | 1400 | 253 | 
14 | CCCNCC(P(=O)(O)O)P(=O)(O)O | > 50000 | 6330 | 38 | 298 | 
15 | CCCCCNCC(P(=O)(O)O)P(=O)(O)O | 540 | > 50000 | 1840 | 80 | 
16 | CCCCCCC(O)(P(=O)(O)O)P(=O)(O)O | 18000 |  |  |  | 
